AI-2 QS mod: modulators of Vibrio harveyi AI-2 quorum sensing system; Vibrio harveyi JMH597 AI-2 luminescence/OD600 ratio, 9 h; hits give low values; strain lacks LuxN and CqsS sensors; 0 = neutral-control median; activity change, % at 7.5 µM; 0.4% of 300,000 active; AID 2094; in the data active means activity change below about -75%, passing the limit was not always enough; inconclusive means no clear call, values can overlap the other calls;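 further: luminescence divided by OD600 gain over 9 h not by final OD600 alone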
HSF1 inhib: HSF1 inhibition; AID 2098; NIH3T3-HGL HSE-luciferase, MG132-induced, luminescence 8 h; hits give low values; activity change, negative = inhibition, % at 7.5 µM (by protocol); 0.77% of 300,000 active;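 active means more than half of replicate wells show activity change below -50%, luminescence cut by over half; inconclusive means some wells, but at most half, below -50%; inactive means no replicate well below -50%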;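 further: luciferase reports HSF-1 transcriptional activity via heat shock element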
HCV core dimer: blocks dimerization of HCV core protein; TR-FRET GST/Flag-core106 dimerization, 1536-well; inhibition, % at 5 µM; 0.33% of 300,000 active;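 active means inhibition above the mean of all tested compounds plus 3 SD, set per screening campaign, cut at about 45% in these data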
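assay system = GST-tagged and Flag-tagged HCV core protein residues 1-106 | controls = unlabelled core106 and no-GST-core106 wells | incubation = compound-protein-antibody incubation 4 h at 22.5 °C | probe or stimulus = Eu donor and XL665 acceptor anti-tag antibodies | read-out = % inhibition based on acceptor/donor emission ratio | signal = TR-FRET 671 and 617 nm emission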
HSF-1 act: increases HSF-1 driven luciferase reporter signal; NIH3T3-HGL HSF-1 luciferase reporter, MG132, 8 h; 100% = twice DMSO control signal; 1.7% of 300,000 active; AID 504408; activation, % at 9 µM;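 active means mean replicate activation of at least 50% with a set share of replicates each reaching 50%; inconclusive means only one of those two conditions met; inactive means mean below 50% and too few replicates reaching it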
PHOSPHO1 block: inhibitors of human PHOSPHO1 phosphatase; Q8TCT1; recombinant PHOSPHO1, absorbance phosphatase assay; inhibition, % at 13.3 µM; 1.1% of 290,000 active; AID 1565; in the data active means inhibition above about 60%
Target sequence (Q8TCT1 whole entry, looked up): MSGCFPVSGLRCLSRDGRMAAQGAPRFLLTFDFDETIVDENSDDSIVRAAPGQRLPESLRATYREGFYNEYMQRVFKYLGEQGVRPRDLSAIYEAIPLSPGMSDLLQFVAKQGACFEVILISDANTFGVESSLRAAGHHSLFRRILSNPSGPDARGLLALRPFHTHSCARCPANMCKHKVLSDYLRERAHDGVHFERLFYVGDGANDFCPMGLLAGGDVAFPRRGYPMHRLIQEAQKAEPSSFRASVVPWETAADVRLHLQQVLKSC
ALR H2O2 inh: human ALR oxidase inhibition via reduced H2O2; P55789; purified ALR, DTT oxidation, H2O2 HRP-luminol luminescence; inhibition, % (concentration not given with the values); 3.8% of 290,000 active; AID 485317;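 active means mean replicate inhibition above about 79%, with every replicate also reaching it, limit read from the data; inconclusive means only one of the two criteria met; inactive means mean below limit and not every replicate reaching it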
Target sequence (P55789 whole entry, looked up): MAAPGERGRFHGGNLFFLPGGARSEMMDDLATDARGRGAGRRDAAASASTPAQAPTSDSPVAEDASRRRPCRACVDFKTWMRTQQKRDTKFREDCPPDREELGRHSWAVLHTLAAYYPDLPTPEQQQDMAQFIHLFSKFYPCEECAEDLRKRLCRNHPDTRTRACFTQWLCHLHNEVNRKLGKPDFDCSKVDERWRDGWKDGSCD
JMH597 growth rt: retest: blocks Vibrio harveyi JMH597 growth | 1% of 750 active | OD600 absorbance, 9 h; lacks LuxN and CqsS sensors | shares compounds with AI-2 QS mod | AID 2726 | growth inhibition, % at 7.5 µM;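 active means every replicate shows growth inhibition above 50%; inconclusive means at least half, but not all, replicates pass that cutoff; inactive means fewer than half of replicates pass it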
BB721 lum counter: retest counter-screen: BB721 constitutive quorum sensing luminescence decrease | shares compounds with AI-2 QS mod | Vibrio harveyi BB721 luminescence, 9 h | inhibition, % at 7.5 µM | 95% of 750 active | AID 2727;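 active means inhibition above about 80% in every replicate, not just on average, limit read from the data; inconclusive means at least half of replicates past the limit, but not all; inactive means fewer than half of replicates past the limit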
BB721 growth: retest Vibrio harveyi BB721 growth inhibition; shares compounds with AI-2 QS mod; OD600 absorbance, 9 h; growth inhibition, % at 7.5 µM; 3% of 750 active;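 active means every replicate shows growth inhibition above 50%; inconclusive means at least half but not all replicates above 50% inhibition; inactive means under half of replicates above 50% inhibition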
JMH597 AI-2 mod: Vibrio harveyi AI-2 signaling luminescence modulation – JMH597 strain, confirmation; 97% of 750 active; shares compounds with AI-2 QS mod; inhibition, % at 7.5 µM; Vibrio harveyi JMH597 AI-2 quorum sensing luminescence, 9 h; luxN and CqsS knockout, AI-2 only;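 active means every replicate shows more than 75% inhibition of signal versus neutral control wells; inconclusive means half to three quarters of replicates exceed 75% inhibition; inactive means fewer than half of replicates exceed 75% inhibition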
A number is an active result. The list is not random: actives were taken first. Their share in the collection is about 6.8%.

`CCOC(=O)c1cccc(NC(=O)C(C)N2C(=O)c3ccccc3C2=O)c1` (configuration not stated) gave AI-2 QS mod -94.6, HSF1 inhib inactive, HCV core dimer inactive, HSF-1 act inactive, PHOSPHO1 block inactive, ALR H2O2 inh inactive, JMH597 growth rt inactive, BB721 lum counter 98.8, BB721 growth inactive and JMH597 AI-2 mod 99.3.
For O=C(COC(=O)c1ccc([N+](=O)[O-])o1)Nc1cccc(S(=O)(=O)N2CCCCC2)c1 the results were AI-2 QS mod inactive, HSF1 inhib inactive, HCV core dimer inactive, HSF-1 act inactive and PHOSPHO1 block inactive.
Screening CC(=O)c1ccc(NCCC(=O)c2ccccc2)cc1 returned AI-2 QS mod -82.5, HSF1 inhib inactive, HCV core dimer inactive, HSF-1 act inactive, PHOSPHO1 block inactive, ALR H2O2 inh inactive, JMH597 growth rt inactive, BB721 lum counter 92.9, BB721 growth inactive and JMH597 AI-2 mod 95.5.
For CCc1c(C)nc(SCC(=O)NNC(=O)c2ccco2)[nH]c1=O the results were AI-2 QS mod inactive, HSF1 inhib inactive, HCV core dimer inactive, HSF-1 act inactive, PHOSPHO1 block inactive and ALR H2O2 inh inactive.
Screening Cc1[nH]c2ccccc2c1C(c1ccccn1)N1CCCC1 (configuration not stated) returned AI-2 QS mod inactive, HSF1 inhib inactive, HCV core dimer inactive, HSF-1 act inactive and PHOSPHO1 block inactive.
Screening C=CCn1c(CCNC(=O)c2ccc(Cl)c(Cl)c2)nnc1SCCOc1ccc(OC)cc1 returned AI-2 QS mod -84.3, HSF1 inhib inactive, HCV core dimer inactive, HSF-1 act 128.5, PHOSPHO1 block inactive, ALR H2O2 inh inactive, JMH597 growth rt inactive, BB721 lum counter 89.6, BB721 growth inactive and JMH597 AI-2 mod 93.9.
`Cc1ccc(Oc2ccc(NC(=O)c3ccco3)cc2)cc1` gave AI-2 QS mod -97.3, HSF1 inhib inactive, HCV core dimer inactive, HSF-1 act inactive, PHOSPHO1 block inactive, ALR H2O2 inh inactive, JMH597 growth rt inactive, BB721 lum counter 99.7, BB721 growth inconclusive and JMH597 AI-2 mod 99.8.
`Cc1ccc(-c2ccc(/C=N/NC(N)=S)o2)cc1` gave AI-2 QS mod -87.0, HSF1 inhib inactive, HCV core dimer inactive, HSF-1 act inactive, PHOSPHO1 block inactive, ALR H2O2 inh inactive, JMH597 growth rt inactive, BB721 lum counter 90.2, BB721 growth inconclusive and JMH597 AI-2 mod 92.4.
`Cc1ccccc1C(=O)OCc1nnc(-c2ccc(Cl)cc2)o1` gave AI-2 QS mod inconclusive, HSF1 inhib inactive, HCV core dimer inactive, HSF-1 act inactive, PHOSPHO1 block inactive, ALR H2O2 inh inactive, JMH597 growth rt inactive, BB721 lum counter 91.2, BB721 growth inactive and JMH597 AI-2 mod 93.2.
O=C(/C=C/c1cccc([N+](=O)[O-])c1)N1CCN(c2ccccn2)CC1 was read as AI-2 QS mod inactive, HSF1 inhib inactive, HCV core dimer inactive, HSF-1 act inactive, PHOSPHO1 block inactive and ALR H2O2 inh inactive.
C#CC1(NC(=O)NC(C)C)CCCCC1 was read as AI-2 QS mod inactive, HSF1 inhib inactive, HCV core dimer inactive, HSF-1 act inactive, PHOSPHO1 block inactive and ALR H2O2 inh inactive.
`COc1ccnc(Oc2ccccc2)c1C#N` gave AI-2 QS mod inactive, HSF1 inhib inactive, HCV core dimer inactive, HSF-1 act inactive, PHOSPHO1 block inactive and ALR H2O2 inh inactive.
`COc1ccc(C(=O)CSc2nc3ccc([N+](=O)[O-])cc3[nH]2)cc1` gave AI-2 QS mod inactive, HSF1 inhib inactive, HCV core dimer inactive, HSF-1 act inactive and PHOSPHO1 block inactive.
Screening Cc1ccc(Cc2cnc(NC(=O)c3ccco3)s2)cc1 returned AI-2 QS mod -86.1, HSF1 inhib inactive, HCV core dimer inactive, HSF-1 act inactive, PHOSPHO1 block inactive, ALR H2O2 inh inactive, JMH597 growth rt inactive, BB721 lum counter 97.1, BB721 growth inconclusive and JMH597 AI-2 mod 98.3.
Screening Cc1cccc(OCc2nnc(SCC(=O)N3CC(=O)Nc4ccccc43)o2)c1 returned AI-2 QS mod -93.3, HSF1 inhib inactive, HCV core dimer inactive, HSF-1 act inactive, PHOSPHO1 block inactive, ALR H2O2 inh inactive, JMH597 growth rt inactive, BB721 lum counter 96.3, BB721 growth inactive and JMH597 AI-2 mod 98.1.
Screening Clc1cccc(CON/C=N/c2ncnc3sccc23)c1 returned AI-2 QS mod -92.4, HSF1 inhib inactive, HCV core dimer inactive, HSF-1 act inactive, PHOSPHO1 block inactive, ALR H2O2 inh inactive, JMH597 growth rt inactive, BB721 lum counter 96.5, BB721 growth inactive and JMH597 AI-2 mod 97.7.
`CCOc1ccc(NS(=O)(=O)c2ccc(N)cc2)cc1` gave AI-2 QS mod inconclusive, HSF1 inhib inactive, HCV core dimer inactive, HSF-1 act inactive, PHOSPHO1 block inactive, ALR H2O2 inh inactive, JMH597 growth rt inactive, BB721 lum counter 98.6, BB721 growth inactive and JMH597 AI-2 mod 99.8.
`N#Cc1c(-c2cccs2)cc(C2CC2)nc1SCC(N)=O` gave AI-2 QS mod inactive, HSF1 inhib inactive, HCV core dimer inactive, HSF-1 act inactive, PHOSPHO1 block inactive and ALR H2O2 inh inactive.
Screening COc1cccc(-c2csc3nnc(SCC(=O)c4ccc(NC(C)=O)cc4)n23)c1 returned AI-2 QS mod inactive, HCV core dimer inactive, PHOSPHO1 block inactive and ALR H2O2 inh inactive.
Nc1nc(SCC(=O)Nc2ccc(Oc3ccccc3)cc2)n[nH]1 was read as AI-2 QS mod -89.6, HSF1 inhib inactive, HCV core dimer inactive, HSF-1 act inactive, PHOSPHO1 block inactive, ALR H2O2 inh inactive, JMH597 growth rt inactive, BB721 lum counter 94.8, BB721 growth inactive and JMH597 AI-2 mod 97.3.
`CCNc1nc(NCC)n2c(SCC(=O)Nc3ccc(C)c(C)c3)nnc2n1` gave AI-2 QS mod inactive, HSF1 inhib inactive, HCV core dimer inactive and HSF-1 act inactive.

From PubChem
